Measurements published in ChEMBL document CHEMBL1158774, “Collagenase inhibitory quinic acid esters from Ipomoea pes-caprae” (J Nat Prod, 2005).
pIC50: −log10 of the molar value.

assay: Inhibition of collagenase type 5
Outline: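 Collagenase type V ([…]) with a 20 µg/mL enzyme solution is preincubated with samples in 4% MeOH at 37 °C for 10 min. Fluorogenic substrate MOCAc-Pro-Leu-Gly-Leu-A2pr(Dnp)-Ala-Arg-NH2 (5 µM solution) is then added. Fluorescence (ex 320, em 405 nm) is read during 1 h at 37 °C. Phosphoramidon is the positive control.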

Going from `O=C(/C=C/c1ccc(O)c(O)c1)O[C@@H]1C[C@](O)(C(=O)O)C[C@@H](OC(=O)/C=C/c2ccc(O)c(O)c2)[C@H]1O` to `COC(=O)[C@]1(O)C[C@@H](OC(=O)/C=C/c2ccc(O)c(O)c2)[C@@H](O)[C@H](OC(=O)/C=C/c2ccc(O)c(O)c2)C1`, the pIC50 rises from 4.63 to 5.24 (0.61 log units). The second is the more potent here.

`O=C(/C=C/c1ccc(O)c(O)c1)O[C@@H]1[C@H](O)C[C@@](O)(C(=O)O)C[C@H]1OC(=O)/C=C/c1ccc(O)c(O)c1` and `COC(=O)[C@]1(O)C[C@@H](O)[C@@H](OC(=O)/C=C/c2ccc(O)c(O)c2)[C@H](OC(=O)/C=C/c2ccc(O)c(O)c2)C1` are within 0.2 log units of each other in pIC50: 4.43 for the first, 4.58 for the second.

`O=C(/C=C/c1ccc(O)c(O)c1)O[C@@H]1C[C@](O)(C(=O)O)C[C@@H](OC(=O)/C=C/c2ccc(O)c(O)c2)[C@H]1OC(=O)/C=C/c1ccc(O)cc1` and `O=C(/C=C/c1ccc(O)c(O)c1)O[C@@H]1[C@H](OC(=O)/C=C/c2ccc(O)cc2)C[C@@](OC(=O)/C=C/c2ccc(O)cc2)(C(=O)O)C[C@H]1OC(=O)/C=C/c1ccc(O)c(O)c1` are within 0.2 log units of each other in pIC50: 4.72 for the first, 4.85 for the second.

Compared with `COC(=O)[C@@]1(O)C[C@@H](O)[C@H](OC(=O)/C=C/c2ccc(O)c(O)c2)[C@H](OC(=O)/C=C/c2ccc(O)c(O)c2)C1` [3,4-O-TRANS-CAFFEOYLQUINIC ACID METHYL ESTER], `O=C(O)/C=C/c1ccc(O)c(O)c1` [CAFFEIC ACID] is 0.71 log units lower in pIC50: 4.79 for the first, 4.08 for the second. The first is the more potent here.

Compared with `CC(C)C[C@H](NP(=O)(O)O[C@@H]1O[C@@H](C)[C@H](O)[C@@H](O)[C@H]1O)C(=O)N[C@@H](Cc1c[nH]c2ccccc12)C(=O)O` [PHOSPHORAMIDON], `O=C(O)[C@]1(O)C[C@@H](O)[C@@H](O)[C@H](O)C1` [QUINIC ACID] is lower in pIC50: 6.22 for the first, under 3.30 for the second. The first is the more potent here.
